Converted amounts (≈) assume the structure as drawn.
Columns and labels:
Hepatitis B virus [1] = assay: Antiviral activity against HBV infected in human HepAD38 cells assessed as reduction in viral DNA levels incubated for 6 days by PCR analysis; format: functional, organism-based; conditions: HePAD38, 144 h
[2] = Cytotoxicity in human HepAD38 cells assessed as induction of cell killing; format: cell-based
[3] = Selectivity index, ratio of CC50 for cytotoxicity in human HepAD38 cells assessed as induction of cell killing to EC50 for antiviral activity against HBV infected in human HepAD38 cells assessed as reduction in viral DNA levels incubated for 6 days by PCR analysis; format: toxicity, cell-based; conditions: read-out: Ratio CC50/EC50
[4] = Solubility in water at 1 mg at 25 degC by HPLC analysis; format: physicochemical
Summary of the method: (§1)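 Solubility determined in water or 0.067 M phosphate buffer at pH 5.8, 6.8 and 7.4. Values are reported in mg/mL; ND means below the detection limit.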

Hepatitis B virus [5] = assay: Antiviral activity against HBV infected in human HepG2.A64 cells containing reverse transcriptase L180M/T184L/M204V mutant assessed as reduction in viral replication incubated for 6 days by PCR analysis; format: functional, organism-based; conditions: HepG2.A64, 144 h
Summary of the method: (§2)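 Wild-type HBV replication measured in HepAD38 and HepG2.2.15 cells, lamivudine/entecavir-resistant HBV in HepG2.A64 cells (rtL180M+rtT184L+rtM204V) and multidrug-resistant HBV in HepG2.1403F cells (rtL180M+rtM204V+rtS202G+rtN236T). Read-out is reduction of HBV DNA. EC50 is reported as mean ± SD.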

Hepatitis B virus [6] = assay: Antiviral activity against multidrug-resistant HBV infected in human HepG2.1403F cells assessed as reduction in viral replication incubated for 6 days by PCR analysis; format: functional, organism-based; conditions: 144 h; summary of the method: as §2
[7] = Cytotoxicity in human HepG2 cells assessed as induction of cell killing; format: cell-based
[8] = Solubility in pH 6.8 phosphate buffer at 1 mg at 25 degC by HPLC analysis; format: physicochemical; conditions: BLD = below limit of detection; summary of the method: as §1

Structure (SMILES) | EC50 (Hepatitis B virus [1]) [nM] | CC50 [2] [µM] | selectivity ratio at 144 h [3] | also measured
Cc1cc(Nc2nn(C3CC3)c3ccc(S(=O)(=O)N4CCC(O)CC4)cc23)ccc1F | 32 | 11 | 343 | 
O=S(=O)(c1ccc2c(c1)c(Nc1ccc(F)cc1)nn2C1CC1)N1CCC(O)CC1 | 220 | > 100 | > 455 | 
Cc1cc(Nc2nn(CC(F)F)c3ccc(S(=O)(=O)N4CCOCC4)cc23)ccc1F | 230 | > 100 | > 435 | 
O=S(=O)(c1ccc2c(c1)c(Nc1ccc(F)c(C3CC3)c1)nn2C1CC1)N1CCC(O)CC1 | 680 | 5.86 | 8.6 | 
Cc1cc(Nc2nn(C3CC3)c3cc(F)c(S(=O)(=O)N4CCOCC4)cc23)ccc1F | 210 | > 100 |  | 
N#Cc1cc(Nc2nn(C3CC3)c3ccc(S(=O)(=O)N4CCC(O)CC4)cc23)ccc1F | > 10000 |  |  | 
O=S(=O)(c1ccc2c(c1)c(Nc1ccc(F)cc1)nn2C1CC1)N1CCOCC1 | 430 | > 100 | > 232 | 
CCn1nc(Nc2ccc(F)cc2)c2cc(S(=O)(=O)N3CCC(O)CC3)ccc21 | 1260 | > 100 | > 79 | 
O=S(=O)(c1ccc2c(c1)c(Nc1ccc(Cl)cc1)nn2C1CC1)N1CCC(O)CC1 | 3140 | 6.9 | 2.2 | 
O=S(=O)(c1ccc2c(c1)c(Nc1ccc(F)c(F)c1)nn2C1CC1)N1CCOCC1 | 220 | > 100 | > 454 | 
O=S(=O)(c1ccc2c(c1)c(Nc1ccc(F)cc1)nn2C1CC1)N1CCC(CO)CC1 | 1100 | 24.8 | 23 | 
O=S(=O)(c1ccc2c(c1)c(Nc1ccc(F)c(C(F)(F)F)c1)nn2C1CC1)N1CCC(O)CC1 | 6000 | 7.52 | 1.3 | 
O=S(=O)(c1ccc2c(c1)c(NC1CCCCC1)nn2C1CC1)N1CCC(O)CC1 | > 10000 | 100 | < 10 | 
Cc1cc(Nc2nn(C3CC3)c3ccc(S(=O)(=O)N4C[C@@H]5C[C@H]4CO5)cc23)ccc1F | 45 | 19 | 422 | 
O=S(=O)(c1ccc2c(c1)c(Nc1ccc(F)c(C(F)F)c1)nn2C1CC1)N1CCC(O)CC1 | 290 | 13.6 | 47 | 
O=S(=O)(c1cc2c(Nc3ccc(F)c(F)c3)nn(C3CC3)c2cn1)N1CCC(O)CC1 | 250 | > 100 | > 400 | 
Cc1cc(Nc2nn(C3CC3)c3ccc(S(=O)(=O)N4CCC(O)CC4)cc23)ncc1F | > 10000 |  |  | 
O=S(=O)(c1cc2c(Nc3ccc(F)c(C(F)F)c3)nn(C3CC3)c2cn1)N1CCOCC1 | 230 | > 100 | > 435 | 
Cc1ccc(Nc2nn(C3CC3)c3ccc(S(=O)(=O)N4CCC(O)CC4)cc23)cc1 | 220 to 5000 |  |  | 
O=S(=O)(c1ccc2c(c1)c(Nc1ccc(F)cc1)nn2C1CC1)N1CCC(O)C1 (stereo not given) | 2100 | 60 | 28 | 

Structure (SMILES) | EC50 (Hepatitis B virus [1]) [nM] | CC50 [2] [µM] | selectivity ratio at 144 h [3] | also measured
O=S(=O)(c1cc2c(Nc3ccc(F)c(C(F)(F)F)c3)nn(C3CC3)c2cn1)N1CCOCC1 | 340 | > 100 | > 294 | 
Cc1cc(Nc2nn(C3CC3)c3ccc(S(=O)(=O)N4CCC(O)CC4)cc23)ccn1 | > 20000 | 46.6 | < 23 | 
O=S(=O)(c1cnc2c(c1)c(Nc1cc(F)c(F)c(F)c1)nn2C1CC1)N1CCC(O)CC1 | > 20000 |  |  | 
O=S(=O)(c1cc2c(Nc3cc(F)c(F)c(F)c3)nn(C3CC3)c2cc1F)N1CCC(O)CC1 | 130 | > 100 | > 769 | 
O=S(=O)(c1ccc2c(c1)c(Oc1ccc(F)c(Cl)c1)nn2C1CC1)N1CCC(O)CC1 | > 10000 | 75 | < 7.5 | 
O=S(=O)(c1cc(F)c2c(c1)c(Nc1cc(F)c(F)c(F)c1)nn2C1CC1)N1CCC(O)CC1 | 2000 | > 100 | > 50 | 
Cc1cc(Nc2nn(C(F)F)c3ccc(S(=O)(=O)N4CCOCC4)cc23)ccc1F | > 10000 | > 100 |  | 
CC(C)n1nc(Nc2ccc(F)cc2)c2cc(S(=O)(=O)N3CCC(O)CC3)ccc21 | > 10000 |  |  | 
O=C(O)C1CCN(S(=O)(=O)c2ccc3c(c2)c(Nc2ccc(F)cc2)nn3C2CC2)C1 (stereo not given) | > 10000 | > 100 |  | 
Cc1cc(Nc2nn(CC(F)(F)F)c3ccc(S(=O)(=O)N4CCOCC4)cc23)ccc1F | 240 | > 100 | > 417 | 
O=S(=O)(c1ccc2c(c1)c(Nc1ccc(F)c(C(F)F)c1)nn2C1CC1)N1CCOCC1 | 120 | 50 | 417 | 
Cc1cc(Nc2nn(CCF)c3ccc(S(=O)(=O)N4CCOCC4)cc23)ccc1F | 410 | > 100 | > 244 | 
Cc1cc(Nc2n[nH]c3ccc(S(=O)(=O)N4CCOCC4)cc23)ccc1F | 290 | 50 | 172 | 
Cc1cc(F)ccc1Nc1nn(C2CC2)c2ccc(S(=O)(=O)N3CCC(O)CC3)cc12 | 1150 | > 100 | > 87 | 
O=S(=O)(c1ccc2c(c1)c(Nc1ccc(F)cc1)nn2C1CC1)N1CCCC(O)C1 (stereo not given) | 250 | 19.1 | 76.2 | 
Cc1cc(Nc2nn(C3CC3)c3cnc(S(=O)(=O)N4CCC(OC(=O)CN(C)C)CC4)cc23)ccc1F |  |  |  | solubility [4]: 710 µg/mL (≈ 1340 µM)
O=S(=O)(c1ccc2c(c1)c(Nc1ccc(F)c(C(F)(F)F)c1)nn2C1CC1)N1CCOCC1 | 290 | 8.42 | 29 | 
C[C@H](Cn1cnc2c(N)ncnc21)OCP(=O)(O)O [TENOFOVIR ANHYDROUS] | 10 |  |  | EC50 (Hepatitis B virus [5]): 840 nM; EC50 (Hepatitis B virus [6]): 2520 nM; CC50 [7]: 15 µM
O=S(=O)(c1cc2c(Nc3ccc(F)c(F)c3)nn(C3CC3)c2cn1)N1CCOCC1 | 220 | > 100 | > 454 | 
O=S(=O)(c1ccc2[nH]nc(Nc3ccc(F)c(Cl)c3)c2c1)N1CCC(O)CC1 | 1280 | 24 | 18.8 | 

Structure (SMILES) | EC50 (Hepatitis B virus [1]) [nM] | CC50 [2] [µM] | selectivity ratio at 144 h [3] | also measured
O=S(=O)(c1ccc2c(c1)c(Nc1ccccc1)nn2C1CC1)N1CCC(O)CC1 | 740 | 32.2 | 44 | 
O=C1CCN(S(=O)(=O)c2ccc3c(c2)c(Nc2ccc(F)cc2)nn3C2CC2)CC1 | 330 | 14.2 | 43 | 
O=S(=O)(c1ccc2c(c1)c(Nc1ccc(F)cc1Cl)nn2C1CC1)N1CCC(O)CC1 | 4000 | > 100 | > 25 | 
O=S(=O)(c1ccc2c(c1)c(NCc1ccc(F)cc1)nn2C1CC1)N1CCC(O)CC1 | > 10000 |  |  | 
O=S(=O)(c1ccc2c(c1)c(NC1CCCC1)nn2C1CC1)N1CCC(O)CC1 | > 10000 | > 100 |  | 
C=C1[C@H](CO)[C@@H](O)C[C@@H]1n1cnc2c(=O)[nH]c(N)nc21 | 11 |  |  | EC50 (Hepatitis B virus [5]): > 10000 nM; EC50 (Hepatitis B virus [6]): > 10000 nM; CC50 [7]: 42.1 µM
CC(=O)O.Cc1cc(Nc2nn(C3CC3)c3cnc(S(=O)(=O)N4CCC(OC(=O)CN(C)C)CC4)cc23)ccc1F |  |  |  | solubility [8]: Bld; solubility [4]: 1110 µg/mL
O=S(=O)(c1ccc2c(c1)c(Nc1ccc(F)cc1)nn2C1CCC1)N1CCC(O)CC1 | 8000 | 10.8 | 1.3 | 
O=S(=O)(c1ccc2c(c1)c(Nc1ccc(F)cc1)nn2C1COC1)N1CCC(O)CC1 | > 10000 |  |  | 
Cn1nc(Nc2ccc(F)c(Cl)c2)c2cc(S(=O)(=O)N3CCC(O)CC3)ccc21 | 1380 | > 100 | > 72 | 
CN(c1ccc(F)c(Cl)c1)c1nn(C2CC2)c2ccc(S(=O)(=O)N3CCC(O)CC3)cc12 | > 10000 | > 100 |  | 
O=S(=O)(c1ccc2c(c1)c(NCc1ccccc1)nn2C1CC1)N1CCC(O)CC1 | > 10000 |  |  | 
O=S(=O)(c1cc2c(Nc3cc(F)c(F)c(F)c3)nn(C3CC3)c2cn1)N1CCC(O)CC1 | 240 | > 100 | > 417 | 
O=S(=O)(c1ccc2c(n1)c(Nc1cc(F)c(F)c(F)c1)nn2C1CC1)N1CCC(O)CC1 | > 5000 |  |  | 
O=S(=O)(c1ccc2c(c1)c(Nc1ccc(F)cn1)nn2C1CC1)N1CCC(O)CC1 | > 10000 |  |  | 
O=S(=O)(c1ccc2c(c(Nc3cc(F)c(F)c(F)c3)nn2C2CC2)c1F)N1CCC(O)CC1 | > 20000 | > 100 |  | 
O=S(=O)(c1ccc2c(c1)c(Nc1ccc(F)cc1)nn2C1CC1)N1CCC2(CC1)OCCO2 | 250 | > 100 | > 400 | 
O=S(=O)(c1ccc2c(c1)c(Nc1ccc(F)c(Cl)c1)nn2C1CC1)N1CCC(O)CC1 | 190 | 18.3 | 96 | 
O=S(=O)(c1ccc2c(c1)c(Nc1ccc(F)c(F)c1)nn2C1CC1)N1CCC(O)CC1 | 120 | 75 | 625 | 
